Data as given in PMC6147567 (Molecules : A Journal of Synthetic Chemistry and Natural …, 2005).

Assays:
[1] = biological target: xanthine oxidase (Xox) from buttermilk (Bos taurus, UniProt P80457); assay: Inhibition of xanthine oxidase, hypoxanthine oxidation test; format: biochemical; conditions: for inhibition of Xox (in words): Xox from buttermilk
Outline: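 Buttermilk enzyme assayed by hypoxanthine oxidation at 48–150 μM substrate in 50 mM phosphate, pH 7.0, 25 °C. Product formation was followed at 300 nm in a thermostatted spectrophotometer. Inhibitor concentrations were set spectrophotometrically from absorption data and reached up to ~300 μM. IC50 was obtained at more than one hypoxanthine level, and 'no inhibition' means none detected up to 300 μM.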

[2] = biological target: T1, rabbit muscle guanine deaminase (GDA) (Oryctolagus cuniculus, UniProt G1T386); assay: Guanine deaminase assay with 8-azaguanine as substrate; format: biochemical; conditions: concentrations up to 150 μM, 50 mM phosphate pH 6.1, 25 °C
T1 sequence (G1T386 1-454): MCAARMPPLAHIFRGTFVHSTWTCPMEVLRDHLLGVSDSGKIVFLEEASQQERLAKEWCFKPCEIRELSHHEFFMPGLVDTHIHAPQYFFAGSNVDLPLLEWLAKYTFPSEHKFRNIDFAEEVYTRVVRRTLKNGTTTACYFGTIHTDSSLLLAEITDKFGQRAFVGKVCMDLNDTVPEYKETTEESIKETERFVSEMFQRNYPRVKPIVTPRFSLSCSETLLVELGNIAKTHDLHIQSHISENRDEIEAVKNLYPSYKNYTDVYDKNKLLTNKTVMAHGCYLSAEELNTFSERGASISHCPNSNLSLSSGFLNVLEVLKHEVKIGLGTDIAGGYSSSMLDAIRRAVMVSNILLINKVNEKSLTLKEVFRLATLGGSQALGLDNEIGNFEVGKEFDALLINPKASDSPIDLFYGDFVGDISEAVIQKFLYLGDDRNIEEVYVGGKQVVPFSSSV
Outline: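 Commercial guanine deaminase, assayed at pH 6.1 with ~50 μM 8-azaguanine as substrate. Reaction followed at 265 nm in a thermostatted UV spectrophotometer; default temperature for the work was 25 °C. Test compound concentrations were determined spectrophotometrically from absorption data and ranged up to ~300 μM.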

xanthine oxidase (Xox) = conditions: cited from earlier work

Sequence of xanthine oxidase (Xox) from buttermilk (P80457 whole entry): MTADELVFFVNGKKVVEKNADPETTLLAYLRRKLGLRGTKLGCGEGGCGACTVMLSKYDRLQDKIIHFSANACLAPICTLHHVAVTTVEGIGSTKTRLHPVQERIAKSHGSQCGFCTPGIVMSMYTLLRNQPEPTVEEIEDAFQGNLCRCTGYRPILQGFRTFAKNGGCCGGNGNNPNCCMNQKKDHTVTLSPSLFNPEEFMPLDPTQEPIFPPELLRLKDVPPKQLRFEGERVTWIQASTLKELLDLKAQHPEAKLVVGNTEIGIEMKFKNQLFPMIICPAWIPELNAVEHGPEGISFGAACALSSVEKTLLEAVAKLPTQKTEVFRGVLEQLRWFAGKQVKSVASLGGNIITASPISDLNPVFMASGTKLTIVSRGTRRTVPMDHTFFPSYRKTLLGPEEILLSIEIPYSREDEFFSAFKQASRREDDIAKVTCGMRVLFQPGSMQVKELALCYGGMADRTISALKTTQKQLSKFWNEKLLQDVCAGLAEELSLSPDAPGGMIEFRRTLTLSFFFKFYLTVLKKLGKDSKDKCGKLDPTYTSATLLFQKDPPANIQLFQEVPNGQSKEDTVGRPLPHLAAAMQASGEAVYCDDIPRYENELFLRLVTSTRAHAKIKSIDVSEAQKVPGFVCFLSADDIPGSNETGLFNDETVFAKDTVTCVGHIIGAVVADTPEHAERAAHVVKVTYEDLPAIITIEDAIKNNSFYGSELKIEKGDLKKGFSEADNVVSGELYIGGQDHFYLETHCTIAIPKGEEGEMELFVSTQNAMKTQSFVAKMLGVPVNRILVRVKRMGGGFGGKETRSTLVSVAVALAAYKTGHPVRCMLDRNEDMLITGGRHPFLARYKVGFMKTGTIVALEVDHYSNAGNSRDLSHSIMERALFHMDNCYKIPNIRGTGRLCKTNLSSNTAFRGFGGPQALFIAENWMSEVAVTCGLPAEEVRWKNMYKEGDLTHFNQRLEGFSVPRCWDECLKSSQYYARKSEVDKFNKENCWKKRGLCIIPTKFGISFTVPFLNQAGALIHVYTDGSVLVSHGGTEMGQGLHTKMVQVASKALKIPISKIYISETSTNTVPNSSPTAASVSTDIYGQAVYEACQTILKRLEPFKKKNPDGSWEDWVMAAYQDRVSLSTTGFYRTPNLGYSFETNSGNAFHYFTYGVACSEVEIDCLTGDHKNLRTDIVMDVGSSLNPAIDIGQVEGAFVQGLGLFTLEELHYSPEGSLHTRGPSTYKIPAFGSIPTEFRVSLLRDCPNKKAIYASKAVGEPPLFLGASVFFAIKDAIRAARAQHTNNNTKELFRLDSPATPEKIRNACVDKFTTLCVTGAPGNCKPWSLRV

SMILES	IC50 [1]	inhibition of Xox (in words) [1]	other results
Cc1n[nH]c2nncnc12 [Compound 7, 3-Methyl-1H-pyrazolo[4,3-e][1,2,4]triazine]		Only weak inhibition	inhibition of Xox (in words) ([1]; listed as 3-methyl-7-azapyrazolo[4,3-d]pyrimidine): detectable inhibition
Cc1nn(C)c2nncnc12 [Compound 8, 1,3-dimethyl-1H-pyrazolo[4,3-e][1,2,4]triazine]	> 300 µM		
Oc1ncnc2[nH]ncc12 [allopurinol]			inhibition of xanthine oxidase (in words) (xanthine oxidase (Xox)): strong inhibitors

The next lines start with results.

IC50 [1]	inhibition of Xox (in words) [1]	SMILES	other results
~300 µM	moderate inhibitory activity	CSc1nnc2[nH]nc(C)c2n1 [Compound 1, 3-Methyl-5-methylsulfanyl-1H-pyrazolo[4,3-e][1,2,4]triazine]	inhibition of Xox (in words) ([1]; listed as S-methyl derivative): detectable inhibition
> 300 µM		Cc1n[nH]c2nnc(N)nc12 [Compound 4, 5-Amino-3-methyl-1H-pyrazolo[4,3-e][1,2,4]triazine]	activity as a substrate of GDA [2]: did not show any activity; activity as an inhibitor of GDA [2]: did not show any activity
